Measurements: ChEMBL document CHEMBL5678810
Calls of active or inactive are those of the source. The calls are words filed in the database; no cut-off is given here.

Columns and labels:
[1] = test system: Leucine-rich repeat serine/threonine-protein kinase 2 (Homo sapiens), Q5S007 [A2016T]; assay: Inhibition of drug-resistant GFP-tagged LRRK2 A2016T mutant phosphorylation at Ser935 residue (unknown origin) transfected in HEK293 cells upto 3 uM incubated for 90 mins by immunoblot analysis; format: cell-based
Method in brief: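 HEK293 cells stably expressing GFP-LRRK2 variants, grown in DMEM with 10% FBS, 2 mM glutamine and penicillin/streptomycin. Compound added from DMSO stock (final DMSO ≤1%) at increasing concentrations for 90 min, DMSO control. Cells were PBS-washed and lysed in Triton X-100 lysis buffer. Lysates were run on 8% SDS-PAGE and immunoblotted with rabbit monoclonals against pSer910, pSer935 and total LRRK2.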

[2] = biological target: Cyclin-dependent kinase 4/cyclin D1 (Homo sapiens) (UniProt P11802+P24385); assay: Inhibition of T7 bacteriophage fused human CDK4-cyclinD1 at 10 uM by KINOMEscan analysis relative to control; format: protein-complex assay
[3] = biological target: Serine/threonine-protein kinase PLK4 (Homo sapiens) (UniProt O00444); assay: Inhibition of T7 bacteriophage fused human PLK4 at 10 uM by KINOMEscan analysis relative to control
[4] = biological target: Bone morphogenetic protein receptor type-2 (Homo sapiens) (UniProt Q13873); assay: Inhibition of T7 bacteriophage fused human BMPR2 at 10 uM by KINOMEscan analysis relative to control
Sequence of Bone morphogenetic protein receptor type-2 (Homo sapiens) (Q13873 whole entry, the tested form may be a part): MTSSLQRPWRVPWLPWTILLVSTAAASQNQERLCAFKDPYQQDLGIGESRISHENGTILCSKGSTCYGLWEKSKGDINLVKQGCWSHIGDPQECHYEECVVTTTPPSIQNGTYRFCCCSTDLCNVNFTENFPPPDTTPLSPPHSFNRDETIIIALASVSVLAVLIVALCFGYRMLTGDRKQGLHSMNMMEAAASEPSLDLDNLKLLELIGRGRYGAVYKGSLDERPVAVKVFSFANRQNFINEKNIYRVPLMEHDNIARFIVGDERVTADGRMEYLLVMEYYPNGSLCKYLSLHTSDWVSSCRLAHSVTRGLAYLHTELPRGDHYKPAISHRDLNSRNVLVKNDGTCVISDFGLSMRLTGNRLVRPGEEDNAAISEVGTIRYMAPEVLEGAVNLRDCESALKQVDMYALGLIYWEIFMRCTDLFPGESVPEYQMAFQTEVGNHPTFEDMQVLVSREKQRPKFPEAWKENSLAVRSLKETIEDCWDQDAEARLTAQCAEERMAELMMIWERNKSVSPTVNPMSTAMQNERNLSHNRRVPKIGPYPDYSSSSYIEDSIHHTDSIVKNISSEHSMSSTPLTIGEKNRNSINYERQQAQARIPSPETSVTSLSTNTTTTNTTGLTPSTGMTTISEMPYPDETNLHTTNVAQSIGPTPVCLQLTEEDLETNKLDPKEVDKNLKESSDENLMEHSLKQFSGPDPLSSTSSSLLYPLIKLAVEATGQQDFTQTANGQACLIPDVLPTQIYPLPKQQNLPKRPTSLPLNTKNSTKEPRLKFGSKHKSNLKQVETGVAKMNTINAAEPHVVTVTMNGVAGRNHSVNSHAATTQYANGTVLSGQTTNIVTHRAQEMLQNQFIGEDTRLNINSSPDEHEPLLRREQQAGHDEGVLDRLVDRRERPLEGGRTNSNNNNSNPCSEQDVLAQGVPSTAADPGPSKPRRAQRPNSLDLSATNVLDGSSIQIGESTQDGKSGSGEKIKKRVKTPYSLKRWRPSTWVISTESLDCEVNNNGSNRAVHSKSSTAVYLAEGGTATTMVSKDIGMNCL

[5] = biological target: Serine/threonine-protein kinase Nek11 (Homo sapiens) (UniProt Q8NG66); assay: Inhibition of T7 bacteriophage fused human NEK11 at 10 uM by KINOMEscan analysis relative to control
[6] = biological target: Receptor tyrosine-protein kinase erbB-2 (Homo sapiens) (UniProt P04626); assay: Inhibition of T7 bacteriophage fused human ERBB2 at 10 uM by KINOMEscan analysis relative to control
[7] = biological target: Calcium/calmodulin-dependent protein kinase type II subunit beta (Homo sapiens) (UniProt Q13554); assay: Inhibition of T7 bacteriophage fused human CAMK2B at 10 uM by KINOMEscan analysis relative to control
[8] = biological target: Mitogen-activated protein kinase 8 (Homo sapiens) (UniProt P45983); assay: Inhibition of T7 bacteriophage fused human JNK1 at 10 uM by KINOMEscan analysis relative to control; values are per cent of control
Sequence of Mitogen-activated protein kinase 8 (Homo sapiens) (P45983 whole entry, the tested form may be a part): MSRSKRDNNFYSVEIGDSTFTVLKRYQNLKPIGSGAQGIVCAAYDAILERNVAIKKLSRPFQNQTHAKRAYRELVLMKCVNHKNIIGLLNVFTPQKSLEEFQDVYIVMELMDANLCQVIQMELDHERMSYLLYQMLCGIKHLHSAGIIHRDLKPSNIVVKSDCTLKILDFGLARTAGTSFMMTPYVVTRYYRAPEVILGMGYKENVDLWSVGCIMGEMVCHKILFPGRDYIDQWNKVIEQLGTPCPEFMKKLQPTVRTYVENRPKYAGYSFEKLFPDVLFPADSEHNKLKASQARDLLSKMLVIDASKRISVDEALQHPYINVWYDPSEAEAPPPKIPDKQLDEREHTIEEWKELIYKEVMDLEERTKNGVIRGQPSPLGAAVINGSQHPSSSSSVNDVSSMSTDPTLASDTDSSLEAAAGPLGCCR

[9] = biological target: Mitogen-activated protein kinase 9 (Homo sapiens) (UniProt P45984); assay: Inhibition of T7 bacteriophage fused human JNK2 at 10 uM by KINOMEscan analysis relative to control
[10] = biological target: Calcium/calmodulin-dependent protein kinase type IV (Homo sapiens) (UniProt Q16566); assay: Inhibition of T7 bacteriophage fused human CAMK4 at 10 uM by KINOMEscan analysis relative to control
[11] = biological target: Serine/threonine-protein kinase Nek3 (Homo sapiens) (UniProt P51956); assay: Inhibition of T7 bacteriophage fused human NEK3 at 10 uM by KINOMEscan analysis relative to control
Sequence of Serine/threonine-protein kinase Nek3 (Homo sapiens) (P51956 whole entry, the tested form may be a part): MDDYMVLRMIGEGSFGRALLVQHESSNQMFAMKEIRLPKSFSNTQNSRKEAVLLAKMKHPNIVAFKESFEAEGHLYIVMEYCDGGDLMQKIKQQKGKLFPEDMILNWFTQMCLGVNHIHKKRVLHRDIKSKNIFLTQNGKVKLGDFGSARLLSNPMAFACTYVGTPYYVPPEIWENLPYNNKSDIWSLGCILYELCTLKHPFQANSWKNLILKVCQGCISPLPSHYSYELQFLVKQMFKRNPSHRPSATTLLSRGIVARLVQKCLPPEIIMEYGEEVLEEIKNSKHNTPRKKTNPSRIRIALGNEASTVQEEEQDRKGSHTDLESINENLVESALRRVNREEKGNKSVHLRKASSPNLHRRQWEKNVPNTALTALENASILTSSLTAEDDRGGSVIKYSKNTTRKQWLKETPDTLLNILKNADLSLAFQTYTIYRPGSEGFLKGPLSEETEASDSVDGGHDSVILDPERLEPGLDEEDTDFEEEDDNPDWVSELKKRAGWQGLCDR

[12] = biological target: Rho-associated protein kinase 1 (Homo sapiens) (UniProt Q13464); assay: Inhibition of T7 bacteriophage fused human ROCK1 at 10 uM by KINOMEscan analysis relative to control
Sequence of Rho-associated protein kinase 1 (Homo sapiens) (Q13464 2-1354 limits assumed): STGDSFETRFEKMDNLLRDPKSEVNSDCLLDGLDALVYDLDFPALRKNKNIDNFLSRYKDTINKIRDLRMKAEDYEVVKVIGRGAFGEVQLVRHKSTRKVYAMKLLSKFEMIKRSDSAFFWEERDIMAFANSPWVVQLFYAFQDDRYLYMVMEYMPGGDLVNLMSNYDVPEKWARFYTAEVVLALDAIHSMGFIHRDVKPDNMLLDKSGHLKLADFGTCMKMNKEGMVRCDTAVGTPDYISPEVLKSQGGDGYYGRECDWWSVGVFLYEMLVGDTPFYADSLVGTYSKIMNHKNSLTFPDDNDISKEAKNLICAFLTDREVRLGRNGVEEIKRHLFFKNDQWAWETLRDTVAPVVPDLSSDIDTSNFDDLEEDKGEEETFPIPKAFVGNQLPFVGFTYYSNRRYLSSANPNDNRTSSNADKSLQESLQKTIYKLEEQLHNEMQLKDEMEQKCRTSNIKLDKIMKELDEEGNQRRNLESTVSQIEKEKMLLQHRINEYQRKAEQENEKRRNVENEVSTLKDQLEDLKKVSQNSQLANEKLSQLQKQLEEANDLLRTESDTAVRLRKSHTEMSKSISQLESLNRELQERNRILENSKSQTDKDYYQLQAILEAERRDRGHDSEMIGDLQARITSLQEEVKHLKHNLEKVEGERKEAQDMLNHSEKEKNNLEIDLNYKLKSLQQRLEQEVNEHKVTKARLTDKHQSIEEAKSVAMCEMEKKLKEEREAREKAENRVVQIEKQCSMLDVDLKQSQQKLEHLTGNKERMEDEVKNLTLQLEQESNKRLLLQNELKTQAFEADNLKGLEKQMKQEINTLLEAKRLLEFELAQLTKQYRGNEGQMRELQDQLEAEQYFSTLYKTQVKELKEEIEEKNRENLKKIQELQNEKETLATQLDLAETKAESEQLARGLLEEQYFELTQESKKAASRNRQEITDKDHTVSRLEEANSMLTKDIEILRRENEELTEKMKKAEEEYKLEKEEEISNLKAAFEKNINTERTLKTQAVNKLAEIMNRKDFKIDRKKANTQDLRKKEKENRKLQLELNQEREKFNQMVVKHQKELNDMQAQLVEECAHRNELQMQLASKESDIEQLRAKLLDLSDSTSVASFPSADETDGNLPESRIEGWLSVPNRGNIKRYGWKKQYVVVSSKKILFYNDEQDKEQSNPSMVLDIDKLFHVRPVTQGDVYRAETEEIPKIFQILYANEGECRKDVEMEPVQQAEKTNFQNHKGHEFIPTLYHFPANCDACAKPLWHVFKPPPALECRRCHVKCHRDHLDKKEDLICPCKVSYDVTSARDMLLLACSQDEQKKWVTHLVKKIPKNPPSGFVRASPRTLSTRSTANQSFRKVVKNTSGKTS

[13] = biological target: Serine/threonine-protein kinase MRCK gamma (Homo sapiens) (UniProt Q6DT37); assay: Inhibition of T7 bacteriophage fused human DMPK2 at 10 uM by KINOMEscan analysis relative to control
[14] = biological target: Epithelial discoidin domain-containing receptor 1 (Homo sapiens) (UniProt Q08345); assay: Inhibition of T7 bacteriophage fused human DDR1 at 10 uM by KINOMEscan analysis relative to control
Sequence of Epithelial discoidin domain-containing receptor 1 (Homo sapiens) (Q08345 whole entry, the tested form may be a part): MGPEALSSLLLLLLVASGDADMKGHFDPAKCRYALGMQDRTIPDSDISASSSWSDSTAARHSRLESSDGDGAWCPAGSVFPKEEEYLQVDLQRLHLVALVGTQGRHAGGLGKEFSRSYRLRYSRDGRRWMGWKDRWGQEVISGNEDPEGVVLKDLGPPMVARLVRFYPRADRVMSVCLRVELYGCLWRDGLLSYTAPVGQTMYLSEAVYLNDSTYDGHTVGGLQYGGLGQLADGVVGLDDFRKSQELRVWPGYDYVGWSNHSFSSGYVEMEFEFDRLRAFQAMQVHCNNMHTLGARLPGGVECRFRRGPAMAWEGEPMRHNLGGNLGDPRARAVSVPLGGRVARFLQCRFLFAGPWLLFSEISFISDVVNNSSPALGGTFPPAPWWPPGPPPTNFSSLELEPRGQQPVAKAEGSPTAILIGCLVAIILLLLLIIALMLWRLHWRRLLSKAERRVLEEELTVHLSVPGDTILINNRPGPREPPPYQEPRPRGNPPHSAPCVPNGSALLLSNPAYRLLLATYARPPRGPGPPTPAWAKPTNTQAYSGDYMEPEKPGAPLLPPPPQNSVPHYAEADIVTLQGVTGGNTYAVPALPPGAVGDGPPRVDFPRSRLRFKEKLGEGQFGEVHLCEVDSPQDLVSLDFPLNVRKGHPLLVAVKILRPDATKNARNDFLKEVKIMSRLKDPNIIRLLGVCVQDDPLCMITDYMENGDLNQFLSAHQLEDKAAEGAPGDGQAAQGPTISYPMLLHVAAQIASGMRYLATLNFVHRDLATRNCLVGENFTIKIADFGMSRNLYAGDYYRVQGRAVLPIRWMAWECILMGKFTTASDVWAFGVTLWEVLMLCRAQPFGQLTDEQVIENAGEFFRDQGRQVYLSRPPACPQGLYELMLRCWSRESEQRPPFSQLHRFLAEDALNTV

[15] = biological target: RAC-gamma serine/threonine-protein kinase (Homo sapiens) (UniProt Q9Y243); assay: Inhibition of T7 bacteriophage fused human AKT3 at 10 uM by KINOMEscan analysis relative to control
[16] = test system: Mast/stem cell growth factor receptor Kit (Homo sapiens), P10721 [V559D]; assay: Inhibition of T7 bacteriophage fused human KIT V559D mutant at 10 uM by KINOMEscan analysis relative to control
[17] = biological target: Ephrin type-B receptor 4 (Homo sapiens) (UniProt P54760); assay: Inhibition of T7 bacteriophage fused human EPHB4 at 10 uM by KINOMEscan analysis relative to control
[18] = biological target: Mitogen-activated protein kinase kinase kinase 9 (Homo sapiens) (UniProt P80192); assay: Inhibition of T7 bacteriophage fused human MLK1 at 10 uM by KINOMEscan analysis relative to control; values are per cent of control
[19] = biological target: Serine/threonine-protein kinase pim-3 (Homo sapiens) (UniProt Q86V86); assay: Inhibition of T7 bacteriophage fused human PIM3 at 10 uM by KINOMEscan analysis relative to control
[20] = test system: Epidermal growth factor receptor (Homo sapiens), P00533 [G719C]; assay: Inhibition of T7 bacteriophage fused human EGFR G719C mutant at 10 uM by KINOMEscan analysis relative to control
[21] = biological target: Cyclin-dependent kinase 18 (Homo sapiens) (UniProt Q07002); assay: Inhibition of T7 bacteriophage fused human PCTK3 at 10 uM by KINOMEscan analysis relative to control
[22] = biological target: Tyrosine-protein kinase Lck (Homo sapiens) (UniProt P06239); assay: Inhibition of T7 bacteriophage fused human LCK at 10 uM by KINOMEscan analysis relative to control
[23] = biological target: Ribosomal protein S6 kinase alpha-5 (Homo sapiens) (UniProt O75582); assay: Inhibition of T7 bacteriophage fused human C-terminal RPS6KA5 Kinase domain-2 at 10 uM by KINOMEscan analysis relative to control
Sequence of Ribosomal protein S6 kinase alpha-5 (Homo sapiens) (O75582 whole entry, looked up, the tested form may be a part): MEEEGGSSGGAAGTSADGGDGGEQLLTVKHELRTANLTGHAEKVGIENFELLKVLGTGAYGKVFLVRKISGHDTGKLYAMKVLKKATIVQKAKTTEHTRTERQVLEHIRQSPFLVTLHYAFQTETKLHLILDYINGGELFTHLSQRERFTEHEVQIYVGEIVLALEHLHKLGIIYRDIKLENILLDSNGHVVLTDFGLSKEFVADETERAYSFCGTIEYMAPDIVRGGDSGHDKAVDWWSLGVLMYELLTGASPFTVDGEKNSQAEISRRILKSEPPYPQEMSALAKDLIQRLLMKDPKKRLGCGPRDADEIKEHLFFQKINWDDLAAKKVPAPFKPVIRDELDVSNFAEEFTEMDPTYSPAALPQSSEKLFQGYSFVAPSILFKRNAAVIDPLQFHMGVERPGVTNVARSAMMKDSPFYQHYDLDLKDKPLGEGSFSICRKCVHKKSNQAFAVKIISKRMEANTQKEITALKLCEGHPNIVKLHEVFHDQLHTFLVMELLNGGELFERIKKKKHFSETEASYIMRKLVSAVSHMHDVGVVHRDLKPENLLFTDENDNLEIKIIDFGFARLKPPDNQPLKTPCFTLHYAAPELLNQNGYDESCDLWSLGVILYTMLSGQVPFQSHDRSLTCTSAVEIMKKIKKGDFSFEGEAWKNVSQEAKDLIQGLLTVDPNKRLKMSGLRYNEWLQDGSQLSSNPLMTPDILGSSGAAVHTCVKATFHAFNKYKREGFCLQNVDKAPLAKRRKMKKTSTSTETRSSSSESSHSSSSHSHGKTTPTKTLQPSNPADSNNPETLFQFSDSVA

[24] = test system: Tyrosine-protein kinase ABL1 (Homo sapiens), P00519 [Q252H]; assay: Inhibition of T7 bacteriophage fused human nonphosphorylated ABL1 Q252H mutant at 10 uM by KINOMEscan analysis relative to control
[25] = biological target: Serine/threonine-protein kinase PAK 1 (Homo sapiens) (UniProt Q13153); assay: Inhibition of T7 bacteriophage fused human PAK1 at 10 uM by KINOMEscan analysis relative to control
[26] = test system: Tyrosine-protein kinase ABL1 (Homo sapiens), P00519 [T315I]; assay: Inhibition of T7 bacteriophage fused human phosphorylated ABL1 T315I mutant at 10 uM by KINOMEscan analysis relative to control
[27] = biological target: Serine/threonine-protein kinase LATS1 (Homo sapiens) (UniProt O95835); assay: Inhibition of T7 bacteriophage fused human LATS1 at 10 uM by KINOMEscan analysis relative to control
[28] = biological target: Ephrin type-A receptor 8 (Homo sapiens) (UniProt P29322); assay: Inhibition of T7 bacteriophage fused human EPHA8 at 10 uM by KINOMEscan analysis relative to control; values are per cent of control
[29] = biological target: Serine/threonine-protein kinase A-Raf (Homo sapiens) (UniProt P10398); assay: Inhibition of ARAF Lys2 labeling site in human HEL cell lysate at 10 uM by KiNativ profiling analysis relative to control; format: subcellular

**Q.** With CCOc1cc(C(=O)N2CCC(N3CCN(C)CC3)CC2)ccc1Nc1ncc2c(n1)N(C1CCCC1)c1ccccc1C(=O)N2C as the compound, how does the inhibition [1] read?
**A.** Its inhibition is “inactive”.

**Q.** Which results are given for COc1cc(N2CCC(N3CCN(C)CC3)CC2)ccc1Nc1ncc2c(n1)N(C)c1ccccc1C(=O)N2C?
**A.** inhibition [2]: 100%; inhibition [3]: 0%; inhibition [4]: 100%; inhibition [5]: 100%; inhibition [6]: 100%; inhibition [7]: 62%; residual activity [8]: 95%; inhibition [9]: 94%; inhibition [10]: 79%; inhibition [11]: 100%; inhibition [12]: 100%; inhibition [13]: 100%; inhibition [14]: 100%; inhibition [15]: 100%; inhibition [16]: 100%; inhibition [17]: 100%; residual activity [18]: 93%; inhibition [19]: 88%; inhibition [20]: 100%; inhibition [21]: 100%; inhibition [22]: 100%; inhibition [23]: 92%; inhibition [24]: 100%; inhibition [25]: 95%; inhibition [26]: 58%; inhibition [27]: 100%; residual activity [28]: 80%

**Q.** Which inhibition [29] does the source give for COc1cc(C(=O)N2CCC(N3CCN(C)CC3)CC2)ccc1Nc1ncc2c(n1)N(C1CCCC1)c1ccccc1C(=O)N2C here?
**A.** Its inhibition is -0.7%.
